Paper PMC3585837 (Drugs in R&D, 2012)
“Also recorded” adds a separate entry of the source. Where two headings read alike, the source gives them in different places.

How the values were obtained:
[1] = first- and second-generation DβH inhibitors; cited from earlier work
[2] = tested on: dopamine-β-hydroxylase (DβH); settings: cited from earlier work
[3] = 200 mg single dose, fasting condition; cited from earlier work
[4] = cited from earlier work
[5] = tested on: male cardiomyopathic hamsters (Bio TO-2 dilated strain); settings: male cardiomyopathic hamsters (Bio TO-2 dilated strain) with advanced congestive heart failure; cited from earlier work
[6] = cited from earlier work; for Increase of the extent of systemic exposure with dose / Linearity of pharmacokinetics: once-daily 25-600 mg for 10 days
[7] = tested on: normotensive Wistar-Kyotos rats; settings: cited from earlier work
mice = settings: cited from earlier work
[8] = tested on: dopamine or noradrenaline levels in the brain; settings: in contrast to peripheral tissues; cited from earlier work
[9] = type: in vivo, human; settings: for AUClast test/reference geometric means ratio (GMR) / AUC∞ test/reference geometric means ratio (GMR) / Cmax test/reference geometric means ratio (GMR): fed (test) vs fasting (reference), n = 12
[10] = tested on: spontaneously hypertensive rats; settings: cited from earlier work
Cynomolgus monkeys = settings: cited from earlier work
rats = settings: cited from earlier work
dogs = settings: cited from earlier work
[11] = Tolerability in the food-effect study; type: in vivo, human
How it was run: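 Randomized two-period crossover in 12 healthy men (18–45 y, BMI 19–28 kg/m2). Each received a single 200 mg oral dose (four 50 mg capsules, 240 mL water) after a high-fat, high-calorie breakfast or a 10 h fast; washout ≥14 days; confined until 72 h post-dose. Adverse events monitored throughout, recording onset, offset, severity, relatedness, action and outcome. Vital signs, physical examination, hematology and biochemistry at each admission.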

[12] = cited from earlier work; remark: listed apart in the source
[13] = rat; cited from earlier work
[14] = tested on: dopamine-β-hydroxylase (DβH); settings: cited from earlier work; remark: listed apart in the source
[15] = first- and second-generation DβH inhibitors
[16] = 90% CI of GMR against the acceptance interval (80, 125)

CCN(CC)C(=S)S [diethyldithiocarbamate]
Side effects [1]: toxic side effects | Potency as DβH inhibitor [2, 15]: low potency | Selectivity for DβH [2, 15]: poor selectivity

Cl.NCCc1c[nH]c(=S)n1[C@H]1COc2c(F)cc(F)cc2C1 [etamicastat, (R)-5-(2-aminoethyl)-1-(6,8-difluorochroman-3-yl)-1,3-dihydroimidazole-2-thione hydrochloride]
AUClast, arithmetic mean [3]: 2026 ng·h/mL | AUC∞, arithmetic mean [3]: 2230 ng·h/mL | Cmax, arithmetic mean [3]: 202 ng/mL | t1/2, arithmetic mean [3]: 19.8 h | Effect of NAT1 phenotype on pharmacokinetics [4]: no relevant effect | Survival rates [5]: increased survival rates | Increase of the extent of systemic exposure with dose [6]: approximately dose-proportional | Linearity of pharmacokinetics [6]: linear pharmacokinetics | Etamicastat dose recovered in urine in the form of etamicastat and BIA 5-961 ([6]; once-daily dosing): Approximately 40% | Time to attain steady-state plasma concentrations ([6]; once-daily dosing): up to 9 days | Tolerability ([6]; orally, doses up to 600mg once daily for 10 days, male healthy volunteers): appears to be well tolerated | Heart rate ([7]; Wistar-Kyotos rats): did not affect | Systolic and diastolic blood pressure ([7]; normotensive Wistar-Kyotos rats): no changes | No observed adverse effect level (mice): 30 mg/kg/day | Effect on dopamine or noradrenaline levels in the brain [8]: does not affect | Bioequivalence fed vs fasting for Cmax [9, 16]: did not fit the claim of bioequivalence; also recorded: does not fit the claim of bioequivalence | Bioequivalence fed vs fasting for extent of exposure (AUClast and AUC∞) [9, 16]: fulfilled the claim of bioequivalence; also recorded: remained within the acceptance interval; also recorded: remained unchanged | AUClast test/reference geometric means ratio (GMR) ([9]; single oral etamicastat 200 mg): 93.59% | AUC∞ test/reference geometric means ratio (GMR) ([9]; single oral etamicastat 200 mg): 96.47% | Cmax test/reference geometric means ratio (GMR) ([9]; single oral etamicastat 200 mg): 72.27% | Effect of food on tmax ([9]; fed vs fasting, Wilcoxon signed rank test): prolonged; also recorded: significantly delayed; also recorded: significantly increased | Decrease of Cmax as a result of food intake ([9]; fed vs fasting, single oral etamicastat 200 mg): 28% | Heart rate [10]: did not affect | Systolic and diastolic blood pressure [10]: reduced | No observed adverse effect level (Cynomolgus monkeys): 20 mg/kg/day | No observed adverse effect level (rats): 30 mg/kg/day | No observed adverse effect level (dogs): 5 mg/kg/day | Intensity of TEAEs ([11]; both periods): mild to moderate | Serious adverse events or discontinuations due to adverse events ([11]; both periods): no serious adverse events or discontinuations due to adverse events | Total number of treatment-emergent adverse events ([11]; both periods, single oral etamicastat 200 mg): six | Abnormalities in vital signs, ECG or laboratory safety tests ([11]; during the study): no clinically significant abnormality; also recorded: No clinically relevant abnormalities | Number of TEAEs ([11]; fed period (abdominal pain, asthenia, headache, intercostal pain)): four | Proportion of subjects reporting treatment-emergent adverse events ([11]; of 12 subjects, single oral etamicastat 200 mg, both periods): 33.3% | Overall tolerability ([11]; single oral 200 mg, fasting and fed periods, healthy male subjects): well tolerated

NCc1c[nH]c(=S)n1[C@H]1CCc2c(F)cc(F)cc2C1 [nepicastat]
Potency as DβH inhibitor ([2]; third-generation DβH inhibitor, compared with first and second generation): much greater potency | Crossing of the blood-brain barrier [12]: cross the blood-brain barrier

CC(=O)NCCc1c[nH]c(=S)n1[C@H]1COc2c(F)cc(F)cc2C1 [BIA 5-961]
AUC in NAT2 rapid acetylators compared with poor acetylators [4]: markedly higher | Increase of the extent of systemic exposure with dose [6]: approximately dose-proportional | Linearity of pharmacokinetics [6]: linear pharmacokinetics | Occurrence as metabolite of etamicastat [13]: major metabolic pathway | Activity of the metabolite [14]: inactive | Effect of food on AUC∞, AUClast and Cmax (systemic exposure) of the metabolite ([9]; etamicastat 200 mg administered in the presence of food vs fasting): significant decrease; also recorded: decreased | AUClast test/reference geometric means ratio (GMR) ([9]; single oral etamicastat 200 mg): 79.41% | AUC∞ test/reference geometric means ratio (GMR) ([9]; single oral etamicastat 200 mg): 83.47% | Cmax test/reference geometric means ratio (GMR) ([9]; single oral etamicastat 200 mg): 62.42%

CCCCc1ccc(C(=O)O)nc1 [fusaric acid]
Side effects [1]: toxic side effects | Potency as DβH inhibitor [2, 15]: low potency | Selectivity for DβH [2, 15]: poor selectivity

CCN(CC)C(=S)SSC(=S)N(CC)CC [disulfiram]
Side effects [1]: toxic side effects | Potency as DβH inhibitor [2, 15]: low potency | Selectivity for DβH [2, 15]: poor selectivity
